# Assay results from publication PMC10582670 (Clinical and Translational Science, 2023).
# Values joined by “and” are separate entries in the source; they are usually repeats but may differ in a detail not shown here. Identical values can stand only once.
# System: healthy volunteers
# Assay: Safety and tolerability
# Type: in vivo, human
# Outline: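 Healthy volunteers aged 18–55 y, BMI 18–30 kg/m², randomised double-blind 8:2 to once-daily oral drug or placebo for up to 14 days, with follow-up visits on days 21 and 42. Treatment-emergent AEs coded with MedDRA 23.1 and graded with the WHO toxicity scale, alongside ECGs, laboratory tests and vital signs. The safety population was all subjects receiving at least one dose.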
smiles,measurement,setting,value
O=C(c1nc2n(n1)[C@H](c1ccccc1)C[C@@H]2F)C1CC1 [GDC‐8264],No. of TEAEs,"MAD 50 mg q.d., n = 5",10
same,No. of deaths,"MAD 50 mg q.d., n = 5",0 no. of subjects (%)
same,No. of subjects with at least one Related TEAE,"MAD 50 mg q.d., n = 5",3 (60.0) no. of subjects (%)
same,No. of subjects with at least one Serious TEAE,"MAD 50 mg q.d., n = 5",0 no. of subjects (%)
same,No. of subjects with at least one TEAE,"MAD 50 mg q.d., n = 5",3 (60.0) no. of subjects (%)
same,No. of subjects withdrawn from study due to a TEAE,"MAD 50 mg q.d., n = 5",0 no. of subjects (%)
same,TEAE Abdominal pain,"MAD 50 mg q.d., n = 5",0 no. of subjects (%)
same,TEAE Back pain,"MAD 50 mg q.d., n = 5",0 no. of subjects (%)
same,TEAE Catheter site pain,"MAD 50 mg q.d., n = 5",0 no. of subjects (%)
same,TEAE Dermatitis contact,"MAD 50 mg q.d., n = 5",0 no. of subjects (%)
same,TEAE Diarrhea,"MAD 50 mg q.d., n = 5",1 (20.0) no. of subjects (%)
same,TEAE Dizziness,"MAD 50 mg q.d., n = 5",0 no. of subjects (%)
same,TEAE Dyspepsia,"MAD 50 mg q.d., n = 5",1 (20.0) no. of subjects (%)
same,TEAE Gastrointestinal sounds abnormal,"MAD 50 mg q.d., n = 5",0 no. of subjects (%)
same,TEAE Gingivitis,"MAD 50 mg q.d., n = 5",0 no. of subjects (%)
same,TEAE Headache,"MAD 50 mg q.d., n = 5",0 no. of subjects (%)
same,TEAE Medical device site dermatitis,"MAD 50 mg q.d., n = 5",0 no. of subjects (%)
same,TEAE Myalgia,"MAD 50 mg q.d., n = 5",0 no. of subjects (%)
same,TEAE Nausea,"MAD 50 mg q.d., n = 5",0 no. of subjects (%)
same,TEAE Presyncope,"MAD 50 mg q.d., n = 5",0 no. of subjects (%)
same,TEAE Somnolence,"MAD 50 mg q.d., n = 5",0 no. of subjects (%)
same,No. of TEAEs,"MAD 100 mg q.d., n = 7",32
same,No. of deaths,"MAD 100 mg q.d., n = 7",0 no. of subjects (%)
same,No. of subjects with at least one Related TEAE,"MAD 100 mg q.d., n = 7",5 (71.4) no. of subjects (%)
same,No. of subjects with at least one Serious TEAE,"MAD 100 mg q.d., n = 7",0 no. of subjects (%)
same,No. of subjects with at least one TEAE,"MAD 100 mg q.d., n = 7",7 (100) no. of subjects (%)
same,No. of subjects withdrawn from study due to a TEAE,"MAD 100 mg q.d., n = 7",0 no. of subjects (%)
same,TEAE Abdominal pain,"MAD 100 mg q.d., n = 7",2 (28.6) no. of subjects (%)
same,TEAE Back pain,"MAD 100 mg q.d., n = 7",0 no. of subjects (%)
same,TEAE Catheter site pain,"MAD 100 mg q.d., n = 7",2 (28.6) no. of subjects (%)
same,TEAE Dermatitis contact,"MAD 100 mg q.d., n = 7",1 (14.3) no. of subjects (%)
same,TEAE Diarrhea,"MAD 100 mg q.d., n = 7",2 (28.6) no. of subjects (%)
same,TEAE Dizziness,"MAD 100 mg q.d., n = 7",2 (28.6) no. of subjects (%)
same,TEAE Dyspepsia,"MAD 100 mg q.d., n = 7",0 no. of subjects (%)
same,TEAE Gastrointestinal sounds abnormal,"MAD 100 mg q.d., n = 7",1 (14.3) no. of subjects (%)
same,TEAE Gingivitis,"MAD 100 mg q.d., n = 7",2 (28.6) no. of subjects (%)
same,TEAE Headache,"MAD 100 mg q.d., n = 7",2 (28.6) no. of subjects (%)
same,TEAE Medical device site dermatitis,"MAD 100 mg q.d., n = 7",0 no. of subjects (%)
same,TEAE Myalgia,"MAD 100 mg q.d., n = 7",0 no. of subjects (%)
same,TEAE Nausea,"MAD 100 mg q.d., n = 7",1 (14.3) no. of subjects (%)
same,TEAE Presyncope,"MAD 100 mg q.d., n = 7",1 (14.3) no. of subjects (%)
same,TEAE Somnolence,"MAD 100 mg q.d., n = 7",3 (42.9) no. of subjects (%)
same,No. of TEAEs,"MAD All GDC-8264, n = 12",42
same,No. of deaths,"MAD All GDC-8264, n = 12",0 no. of subjects (%)
same,No. of subjects with at least one Related TEAE,"MAD All GDC-8264, n = 12",8 (66.7) no. of subjects (%)
same,No. of subjects with at least one Serious TEAE,"MAD All GDC-8264, n = 12",0 no. of subjects (%)
same,No. of subjects with at least one TEAE,"MAD All GDC-8264, n = 12",10 no. of subjects (%) and 10 (83.3) no. of subjects (%)
same,No. of subjects withdrawn from study due to a TEAE,"MAD All GDC-8264, n = 12",0 no. of subjects (%)
same,TEAE Abdominal pain,"MAD All GDC-8264, n = 12",2 (16.7) no. of subjects (%)
same,TEAE Back pain,"MAD All GDC-8264, n = 12",0 no. of subjects (%)
same,TEAE Catheter site pain,"MAD All GDC-8264, n = 12",2 (16.7) no. of subjects (%)
same,TEAE Dermatitis contact,"MAD All GDC-8264, n = 12",1 (8.3) no. of subjects (%)
same,TEAE Diarrhea,"MAD All GDC-8264, n = 12",3 (25.0) no. of subjects (%)
same,TEAE Dizziness,"MAD All GDC-8264, n = 12",2 (16.7) no. of subjects (%)
same,TEAE Dyspepsia,"MAD All GDC-8264, n = 12",1 (8.3) no. of subjects (%)
same,TEAE Gastrointestinal sounds abnormal,"MAD All GDC-8264, n = 12",1 (8.3) no. of subjects (%)
same,TEAE Gingivitis,"MAD All GDC-8264, n = 12",2 (16.7) no. of subjects (%)
same,TEAE Headache,"MAD All GDC-8264, n = 12",2 (16.7) no. of subjects (%)
same,TEAE Medical device site dermatitis,"MAD All GDC-8264, n = 12",0 no. of subjects (%)
same,TEAE Myalgia,"MAD All GDC-8264, n = 12",0 no. of subjects (%)
same,TEAE Nausea,"MAD All GDC-8264, n = 12",1 (8.3) no. of subjects (%)
same,TEAE Presyncope,"MAD All GDC-8264, n = 12",1 (8.3) no. of subjects (%)
same,TEAE Somnolence,"MAD All GDC-8264, n = 12",3 (25.0) no. of subjects (%)
same,No. of TEAEs,"SAD (fasted) 5 mg, n = 6",6
same,No. of deaths,"SAD (fasted) 5 mg, n = 6",0 no. of subjects (%)
same,No. of subjects with at least one Related TEAE,"SAD (fasted) 5 mg, n = 6",0 no. of subjects (%)
same,No. of subjects with at least one Serious TEAE,"SAD (fasted) 5 mg, n = 6",0 no. of subjects (%)
same,No. of subjects with at least one TEAE,"SAD (fasted) 5 mg, n = 6",5 (83.3) no. of subjects (%)
same,No. of subjects withdrawn from study due to a TEAE,"SAD (fasted) 5 mg, n = 6",0 no. of subjects (%)
same,TEAE Abdominal pain,"SAD (fasted) 5 mg, n = 6",1 (16.7) no. of subjects (%)
same,TEAE Back pain,"SAD (fasted) 5 mg, n = 6",0 no. of subjects (%)
same,TEAE Catheter site pain,"SAD (fasted) 5 mg, n = 6",1 (16.7) no. of subjects (%)
same,TEAE Dermatitis contact,"SAD (fasted) 5 mg, n = 6",1 (16.7) no. of subjects (%)
same,TEAE Diarrhea,"SAD (fasted) 5 mg, n = 6",0 no. of subjects (%)
same,TEAE Dizziness,"SAD (fasted) 5 mg, n = 6",0 no. of subjects (%)
same,TEAE Dyspepsia,"SAD (fasted) 5 mg, n = 6",1 (16.7) no. of subjects (%)
same,TEAE Gastrointestinal sounds abnormal,"SAD (fasted) 5 mg, n = 6",0 no. of subjects (%)
same,TEAE Gingivitis,"SAD (fasted) 5 mg, n = 6",0 no. of subjects (%)
same,TEAE Headache,"SAD (fasted) 5 mg, n = 6",1 (16.7) no. of subjects (%)
same,TEAE Medical device site dermatitis,"SAD (fasted) 5 mg, n = 6",0 no. of subjects (%)
same,TEAE Myalgia,"SAD (fasted) 5 mg, n = 6",0 no. of subjects (%)
same,TEAE Nausea,"SAD (fasted) 5 mg, n = 6",0 no. of subjects (%)
same,TEAE Presyncope,"SAD (fasted) 5 mg, n = 6",0 no. of subjects (%)
same,TEAE Somnolence,"SAD (fasted) 5 mg, n = 6",0 no. of subjects (%)
same,No. of TEAEs,"SAD (fasted) 25 mg, n = 6",6
same,No. of deaths,"SAD (fasted) 25 mg, n = 6",0 no. of subjects (%)
same,No. of subjects with at least one Related TEAE,"SAD (fasted) 25 mg, n = 6",0 no. of subjects (%)
same,No. of subjects with at least one Serious TEAE,"SAD (fasted) 25 mg, n = 6",0 no. of subjects (%)
same,No. of subjects with at least one TEAE,"SAD (fasted) 25 mg, n = 6",4 (66.7) no. of subjects (%)
same,No. of subjects withdrawn from study due to a TEAE,"SAD (fasted) 25 mg, n = 6",0 no. of subjects (%)
same,TEAE Abdominal pain,"SAD (fasted) 25 mg, n = 6",1 (16.7) no. of subjects (%)
same,TEAE Back pain,"SAD (fasted) 25 mg, n = 6",0 no. of subjects (%)
same,TEAE Catheter site pain,"SAD (fasted) 25 mg, n = 6",0 no. of subjects (%)
same,TEAE Dermatitis contact,"SAD (fasted) 25 mg, n = 6",0 no. of subjects (%)
same,TEAE Diarrhea,"SAD (fasted) 25 mg, n = 6",0 no. of subjects (%)
same,TEAE Dizziness,"SAD (fasted) 25 mg, n = 6",0 no. of subjects (%)
same,TEAE Dyspepsia,"SAD (fasted) 25 mg, n = 6",0 no. of subjects (%)
same,TEAE Gastrointestinal sounds abnormal,"SAD (fasted) 25 mg, n = 6",0 no. of subjects (%)
same,TEAE Gingivitis,"SAD (fasted) 25 mg, n = 6",0 no. of subjects (%)
same,TEAE Headache,"SAD (fasted) 25 mg, n = 6",2 (33.3) no. of subjects (%)
same,TEAE Medical device site dermatitis,"SAD (fasted) 25 mg, n = 6",0 no. of subjects (%)
same,TEAE Myalgia,"SAD (fasted) 25 mg, n = 6",0 no. of subjects (%)
same,TEAE Nausea,"SAD (fasted) 25 mg, n = 6",0 no. of subjects (%)
same,TEAE Presyncope,"SAD (fasted) 25 mg, n = 6",1 (16.7) no. of subjects (%)
same,TEAE Somnolence,"SAD (fasted) 25 mg, n = 6",0 no. of subjects (%)
